Laboratory results as given in ChEMBL document CHEMBL4118144, “Design, Synthesis, and Testing of Potent, Selective Hepsin Inhibitors via Application of an Automated Closed-Loop Optimization Platform” (J Med Chem, 2018).
Active and inactive are the calls of the source. The calls are words filed in the database; no cut-off is given here.

Experiments:
[1] = molecular target: T1, Urokinase-type plasminogen activator (Homo sapiens, UniProt P00749); assay: Inhibition of recombinant C-terminal His10-tagged human uPA (M1 to L431 residues) expressed in mouse NS0 cells using Z-GGR-AMC as substrate after 15 mins by automated fluorescence assay
Outline: (§1)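 On-line assay integrated with the flow-synthesis platform: a 20 µL aliquot of each product solution captured automatically, HPLC-purified, then diluted and assayed.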

[2] = Chromatographic hydrophobicity index, log D of the compound at pH 7 by HPLC/UV analysis; format: physicochemical; conditions: buffer
Serine protease hepsin [3] = molecular target: T2, Serine protease hepsin (Homo sapiens, UniProt P05981, D161E/R162K); assay: Inhibition of recombinant C-terminal His10-tagged human Hepsin (R45 to […] residues) D161E/ R162K double mutant expressed in mouse NS0 cells using Boc-QRR-AMC as substrate after 15 mins by automated fluorescence assay; outline: as §1
Homo sapiens [4] = species on record: Homo sapiens; assay: Selectivity ratio of IC50 for recombinant C-terminal His10-tagged human uPA (M1 to L431 residues) to IC50 for recombinant C-terminal His10-tagged human Hepsin (R45 to […] residues) D161E/ R162K double mutant by automated fluorescence assay
Serine protease hepsin [5] = molecular target: T2, Serine protease hepsin; assay: Inhibition of recombinant C-terminal His10-tagged human Hepsin (R45 to […] residues) D161E/ R162K double mutant expressed in mouse NS0 cells using Boc-QRR-AMC as substrate after 15 mins by manual fluorescence assay
Homo sapiens [6] = species on record: Homo sapiens; assay: Selectivity ratio of IC50 for recombinant C-terminal His10-tagged human uPA (M1 to L431 residues) to IC50 for recombinant C-terminal His10-tagged human Hepsin (R45 to […] residues) D161E/ R162K double mutant by manual fluorescence assay
[7] = molecular target: T1, Urokinase-type plasminogen activator; assay: Inhibition of recombinant C-terminal His10-tagged human uPA (M1 to L431 residues) expressed in mouse NS0 cells using Z-GGR-AMC as substrate after 15 mins by manual fluorescence assay
Serine protease hepsin [8] = molecular target: T3, Serine protease hepsin (Homo sapiens, UniProt P05981); assay: Inhibition of doxycycline induced Hepsin in human MCF10A cells assessed as prevention in loss of HAI-1 level at 10 uM preincubated for 30 mins followed by doxycycline addition measured after 6 hrs by Immunoblot assay; format: cell-based
T3 sequence (P05981 1-162 limits assumed): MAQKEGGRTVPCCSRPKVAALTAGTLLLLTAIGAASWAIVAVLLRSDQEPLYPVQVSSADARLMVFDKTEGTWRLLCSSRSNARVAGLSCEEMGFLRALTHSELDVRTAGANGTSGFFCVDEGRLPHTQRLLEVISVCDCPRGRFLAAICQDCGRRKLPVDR
T3 sequence (P05981 163-417 limits assumed): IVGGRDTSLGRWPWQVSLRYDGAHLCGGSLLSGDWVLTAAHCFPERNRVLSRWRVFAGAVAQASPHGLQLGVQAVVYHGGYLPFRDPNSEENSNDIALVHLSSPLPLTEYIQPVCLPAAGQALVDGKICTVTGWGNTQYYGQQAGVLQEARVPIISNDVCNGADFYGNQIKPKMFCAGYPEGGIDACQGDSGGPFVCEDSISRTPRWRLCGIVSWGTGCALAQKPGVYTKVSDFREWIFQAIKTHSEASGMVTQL
Outline: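 MCF10A-Indu20-hepsin cells (Dox-inducible hepsin) pretreated 30 min with compound or DMSO, then hepsin induced with 100 ng/mL doxycycline for 6 h; HAI-1 protein scored by immunoblot.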

Serine protease hepsin [9] = molecular target: T3, Serine protease hepsin; assay: Inhibition of doxycycline induced Hepsin in human MCF10A cells using Boc-QRR-AMC as substrate preincubated for 24 hrs followed by doxycycline induction for 24 hrs and subsequent addition of substrate by fluorescence assay; format: cell-based
Serine protease hepsin [10] = molecular target: T3, Serine protease hepsin; assay: Inhibition of doxycycline induced hepsin-mediated loss of desmosomal junctions in human MCF10A cells at 1 to 10 uM preincubated for 30 mins followed by doxycycline addition measured after 6 hrs by desmoglein 2 staining-based confocal immunofluorescence microscopic analysis; format: cell-based
Outline: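 MCF10A-Indu20-hepsin cells on coverslips pretreated 30 min with 1 or 10 µM compound or DMSO, then 100 ng/mL Dox for 6 h. Desmoglein 2 immunofluorescence: continuous pericellular staining scored positive, discontinuous or absent scored negative. Cells counted in 10 fields per treatment across three biological replicates; reported as percentages.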

Serine protease hepsin [11] = molecular target: T3, Serine protease hepsin; assay: Inhibition of hepsin-mediated conversion of Pro-HGF into active form in human Hs578T cells assessed as decrease in MET phosphorylation at 1 to 10 uM preincubated for 30 mins followed by recombinant human pro-HGF addition measured after 30 mins by immunoblot method; format: cell-based
Outline: (§2)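 Hs578T or HCC1937 breast cells incubated with DMSO or inhibitor, then 50 ng/mL recombinant human Pro-HGF added; MET pathway activation (phospho-MET) assessed by immunoblotting.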

Serine protease hepsin [12] = molecular target: T3, Serine protease hepsin; assay: Inhibition of recombinant Hepsin (unknown origin)
Serine protease hepsin [13] = molecular target: T3, Serine protease hepsin; assay: Inhibition of hepsin-mediated conversion of Pro-HGF into active form in human HCC1937 cells assessed as decrease in MET phosphorylation at 100 nM preincubated for 30 mins followed by recombinant human pro-HGF addition measured after 30 mins by immunoblot method; format: cell-based; outline: as §2
Serine protease hepsin [14] = molecular target: T3, Serine protease hepsin; assay: Inhibition of hepsin-mediated conversion of Pro-HGF into active form in human Hs578T cells assessed as decrease in MET phosphorylation at 100 nM preincubated for 30 mins followed by recombinant human pro-HGF addition measured after 30 mins by immunoblot method; format: cell-based; outline: as §2
[15] = molecular target: T1, Urokinase-type plasminogen activator; assay: Inhibition of uPA (unknown origin)
Outline: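 uPA inhibition was run as an on-line biochemical assay integrated into the automated flow-synthesis platform. A 20 µL aliquot of each product solution was automatically captured, HPLC-purified, diluted and assayed. Some samples were instead screened manually, either from platform-synthesized material or from off-line synthesis. The read-out is IC50.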

| SMILES | IC50 [1] [µM] | chromatographic logD [2] | IC50 (Serine protease hepsin [3]) [nM] | Ratio IC50 (Homo sapiens [4]) | other results |
| --- | --- | --- | --- | --- | --- |
| Cc1ccc(NC(=O)N[C@@H](C(=O)Nc2ccc(C(=N)N)cc2)C2CCCCC2)cc1 | 43 | 1.5 | 2000 | 22 | – |
| Cc1ccc(S(=O)(=O)NC(CC(=O)Nc2ccc(C(=N)N)cc2)C2CCCCC2)cc1 (configuration not stated) | 68 | 1.4 | 11000 | 6 | – |
| Cc1ccc(S(=O)(=O)NCC(Cc2ccccc2)C(=O)Nc2ccc(C(=N)N)cc2)cc1 (configuration not stated) | 1 | 1.6 | 3000 | 0.3 | – |
| N=C(N)c1ccc(NC(=O)[C@H](NS(=O)(=O)c2ccc(Cl)cc2)C2CCCCC2)cc1 | 18 | 1.5 | 100 | 180 | – |
| Cc1ccc(S(=O)(=O)NC(C(=O)Nc2ccc(C(=N)N)cc2)C2CCCC2)cc1 (configuration not stated) | 64 | 0.4 | 860 | 74 | – |
| Cc1ccc(S(=O)(=O)NC(C(=O)Nc2ccc(C(=N)N)cc2)C2CCOCC2)cc1 (configuration not stated) | > 19 | 0.4 | 1400 | > 13 | – |
| Cc1ccc(S(=O)(=O)NC(CCc2ccccc2)C(=O)Nc2ccc(C(=N)N)cc2)cc1 (configuration not stated) | > 10 | – | 1130 | – | IC50 (Serine protease hepsin [5]): 870 nM; Ratio IC50 (Homo sapiens [6]): 30; IC50 [7]: 26 µM |
| N=C(N)c1ccc(C[C@@H](NC(=O)CNS(=O)(=O)c2ccc3ccccc3c2)C(=O)N2CCCCC2)cc1 | – | – | 4460 | – | – |
| N=C(N)c1cccc(C[C@H](NS(=O)(=O)c2ccc3ccccc3c2)C(=O)N2CCCC(C(=O)NCc3cccs3)C2)c1 (some centres not stated) | 2.43 | – | 676 | – | IC50 (Serine protease hepsin [5]): 330 nM; Ratio IC50 (Homo sapiens [6]): 18; IC50 [7]: 6 µM |
| Cc1ccc(S(=O)(=O)N[C@H](C(=O)Nc2ccc(C(=N)N)cc2)C2CCCCC2)cc1 | – | 1.3 | – | – | IC50 (Serine protease hepsin [5]): 220 nM |
| COC(=O)N1CCN(C(=O)[C@H](Cc2cccc(C(=N)N)c2)NS(=O)(=O)c2ccc3ccccc3c2)CC1 | – | – | 6190 | – | – |
| Cc1ccc(S(=O)(=O)N(C)C(CC(C)C)C(=O)Nc2ccc(C(=N)N)cc2)cc1 (configuration not stated) | 24 | 1.8 | > 19000 | < 1 | – |
| Cc1ccc(S(=O)(=O)N2CCCC2C(=O)Nc2ccc(C(=N)N)cc2)cc1 (configuration not stated) | 5.3 to 28 | 0.5 | 1500 to 3000 | 3 to 9 | – |
| CC1CNc2c(cccc2S(=O)(=O)N[C@@H](CCCN=C(N)N)C(=O)N2CC[C@H](C)CC2C(=O)O)C1 (some centres not stated) | – | – | > 10000 | – | – |
| N=C(N)c1ccc2cc(OC(=O)c3ccc(N=C(N)N)cc3)ccc2c1 [NAFAMOSTAT] | – | – | 5 | – | – |
| Cc1ccc(S(=O)(=O)NC(C(=O)Nc2ccc(C(=N)N)cc2)C(C)C)cc1 (configuration not stated) | 7.2 | 0.8 | 1800 | 4 | – |
| N=C(N)c1ccc(NC(=O)[C@H](NS(=O)(=O)c2ccccc2)C2CCCCC2)cc1 | 22 | 1.2 | 1100 | 20 | – |
| CCCCC(NS(=O)(=O)c1ccc(C)cc1)C(=O)Nc1cccc(C(=N)N)c1 (configuration not stated) | 19 | 1.1 | 73000 | 0.26 | – |
| C[C@@H](Oc1cc(-c2cnn(C3CCNCC3)c2)cnc1N)c1c(Cl)ccc(F)c1Cl | – | – | – | – | inhibition (Serine protease hepsin [13]): Active; inhibition (Serine protease hepsin [14]): Active |
| N=C(N)c1ccc(NC(=O)[C@H](NS(=O)(=O)c2ccc(C(F)(F)F)cc2)C2CCCCC2)cc1 | 4.7 | 1.7 | 680 | 7 | IC50 (Serine protease hepsin [5]): 850 nM; inhibition (Serine protease hepsin [8]): inactive; IC50 (Serine protease hepsin [9]): 3.15 µM; Ratio IC50 (Homo sapiens [6]): > 2300; inhibition (Serine protease hepsin [11]): Active; IC50 [7]: > 1950 µM |
| CCCCC(NS(=O)(=O)c1ccc(C)cc1)C(=O)Nc1ccc(C(=N)N)cc1F (configuration not stated) | 8 | 1.4 | 900 | 9 | – |

The next lines start with results.

| IC50 [1] [µM] | chromatographic logD [2] | IC50 (Serine protease hepsin [3]) [nM] | Ratio IC50 (Homo sapiens [4]) | SMILES | other results |
| --- | --- | --- | --- | --- | --- |
| 58 | – | 58000 | 1 | CCCCC(NS(=O)(=O)c1ccc(C)cc1)C(=O)Nc1ccc(Br)cc1 (configuration not stated) | – |
| 11 to 20 | 1.2 | 600 to 900 | 12 to 33 | Cc1ccc(S(=O)(=O)NC(CC(C)C)C(=O)Nc2ccc(C(=N)N)cc2)cc1 (configuration not stated) | – |
| 12 | 1.3 | 300 | 40 | COc1ccc(S(=O)(=O)N[C@@H](C(=O)Nc2ccc(C(=N)N)cc2)C2CCCCC2)cc1 | – |
| 16 | 1.5 | 700 | 23 | Cc1ccc(S(=O)(=O)NC(CC2CCCC2)C(=O)Nc2ccc(C(=N)N)cc2)cc1 (configuration not stated) | – |
| – | 0.9 | – | – | Cc1ccc(S(=O)(=O)NC(C(=O)Nc2ccc(C(=N)N)cc2)c2ccccc2)cc1 (configuration not stated) | IC50 (Serine protease hepsin [5]): 250 nM; IC50 [7]: 60 µM |
| 0.484 | – | 272 | – | N=C(N)c1ccc(/C=C2\CCCC/C(=C\c3ccc(C(=N)N)cc3)C2=O)cc1 | – |
| – | – | 383 | – | CCOC(=O)c1ccc(OC(=O)CCCCCNC(=N)N)cc1 [GABEXATE] | – |
| > 10 | – | 3140 | – | COC(=O)C(Cc1cccc(C(=N)N)c1)NC(=O)CNS(=O)(=O)c1ccc(C)cc1 (configuration not stated) | – |
| 3 to 5 | 1.2 | 500 to 900 | 3 to 10 | CCCCC(NS(=O)(=O)c1ccc(C)cc1)C(=O)Nc1ccc(C(=N)N)cc1 (configuration not stated) | – |
| – | – | > 10000 | – | N=C(N)NCCC[C@@H](NC(=O)c1ccc2ccccc2c1O)C(=O)N1CCC[C@@H]1C(N)=O | – |
| 0.285 | – | 3350 | – | CCOC(=O)N1CCN(C(=O)[C@@H](Cc2cccc(C(=N)N)c2)NS(=O)(=O)c2c(C(C)C)cc(C(C)C)cc2C(C)C)CC1 | inhibition (Serine protease hepsin [8]): inactive; IC50 (Serine protease hepsin [9]): 6.49 µM; inhibition (Serine protease hepsin [10]): inactive; inhibition (Serine protease hepsin [11]): Active; IC50 (Serine protease hepsin [12]): 3 µM |
| – | – | 6550 | – | CN(C)C(=O)N1CCN(C(=O)[C@@H](Cc2cccc(C(=N)N)c2)NS(=O)(=O)c2ccc3ccccc3c2)CC1 | IC50 [15]: > 10 µM |
| 24.5 | 1.7 | 5000 | 5 | Cc1ccc(C(=O)N[C@@H](C(=O)Nc2ccc(C(=N)N)cc2)C2CCCCC2)cc1 | – |
